Laboratory results taken from PubChem BioAssay AID804 (SRMLSC, 2007).
Out of some 140,000 compounds screened, about 710 (0.51%) were called active.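 Rule for the calls: active = inhibition above a set limit, 3 SD over the mean compound inhibition (cut at about 44% in these data); inactive = the rest.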 The entries come from a sample that favours actives as a whole.

test: growth inhibitors of yeast BB579 in restrictive medium, primary screen, yeast lifespan-shortening project, S. cerevisiae (AID 804); settings: OD615, 48 h, at 10 µM, hits give high values
Procedure, shortened: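 System: Saccharomyces cerevisiae DeaD strain BB579, replicative lifespan model yeast | Buffer or medium: Restrictive glucose-based CSMM-D medium | Times: 4 h preincubation and 48 h exposure at 30 °C | Detection: OD615 turbidity measurement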

inhibition, active:
CCc1ccc2c(c1)C1(NN=C(c3ccccc3)S1)C(=O)N2 (stereo not given) 94.7%
O=C(Nc1nnc(C2CC2)s1)c1ccccn1 62%
CC(Sc1cccc[n+]1[O-])C(=O)Nc1cccc(S(=O)(=O)N2CCOCC2)c1 (stereo not given) 95.2%
Oc1c(CN2CCN(c3ccc(F)cc3)CC2)cc(Cl)c2cccnc12 99.3%
O=C(CC(O)(C(F)(F)F)C(F)(F)F)Nc1ccc(Cl)c(Cl)c1 80.1%
Cc1nc(Cl)c2oc3ccccc3c2n1 59.5%

inhibition, inactive:
COc1cc(/C=C(/NC(=O)c2ccc(Cl)cc2Cl)C(=O)O)cc(OC)c1OC -17.4%
O=c1[nH]n(-c2cccc(Cl)c2)c2ncccc12 -63.7%
CCOC(=O)c1nn(-c2ccccc2F)c2nc(Nc3ccccc3)cc(=O)n12 -45.6%
O=C(COC(=O)/C=C/c1cccc(Cl)c1)NCCc1ccccc1 -16.6%
COc1cccc(NC(=S)N(CCc2c(C)[nH]c3ccccc23)Cc2ccco2)c1 -16.9%
C#CCCCc1nc2ccccc2c(=O)n1N -33.7%
S=C1SCN(CCN2CCOCC2)CN1Cc1ccccc1 39.7%
O=C1Nc2ccccc2C12Nc1ccccc1S2 (stereo not given) -30.7%
CCc1cc(C(N)=O)c(NC(=O)c2ccc(OC)cc2)s1 13.8%
COC(=O)C1=C(C)N(C)C(=S)NC1c1ccccc1 (stereo not given) 8.95%
COCCn1c(SCC(=O)Nc2ccc3c(c2)CCC3)nc2ccccc2c1=O -36.9%
O=C(CC(=O)Nc1ccc(Cl)c(Cl)c1)N/N=C/c1ccc(O)cc1 -54.1%
O=c1[nH]cnc2c1c(-c1ccccc1)cn2-c1ccc(F)cc1 -19.6%
Cc1cc(C)cc(OCC(=O)Nc2nc3ccc([N+](=O)[O-])cc3s2)c1 -41.2%
CCN1CCN(C(c2cccnc2)c2cc(Cl)c3cccnc3c2O)CC1 (stereo not given) 6.22%
CCNC(=O)NC(=O)C(C)OC(=O)C1CCN(S(=O)(=O)c2ccccc2F)CC1 (stereo not given) 6.21%
Cc1cccc(NC(=S)N(CCN(C)C)C(C)c2ccco2)c1 (stereo not given) -21.1%
Cc1cc2cc(CNC(=O)c3cccs3)ccc2[nH]1 -4.49%
CCOC(=O)c1cnc(-n2nc(C)cc2C)nc1-n1nc(C)cc1C -33.3%
O=C(Cc1ccc(Cl)c(Cl)c1)Nc1ccc(SC(F)F)cc1 -39.5%
COc1ccc(Br)cc1/C=N/n1c(C)nnc1C -33.3%
CCCc1cc(-c2nc(-c3ccc(C)cc3)cs2)ccn1 6.88%
Cc1ccc(C(=O)NCC2CCCO2)o1 (stereo not given) -26.6%
O=C(CSc1ncn[nH]1)Nc1nsc(-c2ccccc2)n1 4.99%
COc1ccc2nc(SCc3ccccc3)nc(C)c2c1 -34.5%
O=C(Nc1cccc([N+](=O)[O-])c1)c1ccc2c(c1)OCO2 -10.3%
N/C(=N\OC(=O)CC1CCCCC1)c1ccccc1 -2.81%
CCOC(=O)NN1C(=O)c2ccccc2NC1c1ccccc1O (stereo not given) 7.28%
CCN(CC)CCn1c2ccc(Cl)cc2c2nc(C)sc21 -1.41%
Cc1c(Cl)c([N+](=O)[O-])nn1CCCC(=O)Nc1cc(Cl)ccc1Cl 2.39%
Cc1ccc(NC(=O)c2cccs2)cc1S(=O)(=O)N(C)C -35.7%
Cc1cc(Cl)ccc1NC(=S)N1CCC(C(N)=O)(N2CCCCC2)CC1 1.37%
COc1cc(NC(=O)c2ccccc2NS(=O)(=O)c2ccc(Cl)s2)cc(OC)c1 -5.4%
Fc1ccc2c(c1)C(c1cccnc1)=NNC(c1cccs1)=N2 -47.9%
O=C(Nc1ccc([N+](=O)[O-])cc1)C1(c2ccccc2)CCOCC1 -16.4%
COc1ccc(-c2[nH]ncc2/C=N/NC(=O)c2cc(Br)ccc2O)c(OC)c1 -15.9%
Cc1ccc(S(=O)(=O)N(C)C)cc1NC(=O)/C=C/c1cccs1 -48%
O=C(Nc1ccccc1)OCc1cc(-c2ccc(Cl)cc2)on1 -39.2%
CC(=O)NC1=NN(C(C)=O)C(C)(c2ccc(C)cc2)S1 (stereo not given) -33.1%
Cc1ccc(CCC(=O)Nc2ncc(Cc3cc(Cl)ccc3Cl)s2)o1 -66.6%
Cc1ccc(OCC(=O)Nc2ccccc2Sc2ccc(Cl)cc2)c([N+](=O)[O-])n1 -29.5%
Cc1csc(=Nc2ccccc2)n1CCO -3.94%
COc1ccc(C(=O)NC(=S)NNC(=O)CCc2ccccc2)cc1 -10.9%
Cc1cc(OCCCC(=O)NCCN2C(=O)S/C(=C\c3cccnc3)C2=O)ccc1Cl -3.48%
CCSc1nc(C)nc2c1oc1ccccc12 -45.9%
O=C(c1cccc(C(=O)N2CCN(c3ccc(F)cc3)CC2)c1)N1CCN(c2ccc(F)cc2)CC1 -61.4%
O=C(COC(=O)c1cc(-c2cccs2)nn1-c1ccccc1)Nc1cc([N+](=O)[O-])ccc1Cl -30.3%
O=c1c(Cl)c(NCc2ccc(F)cc2Cl)cnn1C12CC3CC(CC(C3)C1)C2 -27.1%
Cc1cccc(NC(=S)NCc2ccc3[nH]c4c(c3c2)CCCC4)c1 15.9%
Cc1c(Cl)cccc1NC(=O)Nc1ccc(C(=O)N2CCCC2)cc1 -7.32%
CN1c2ccccc2-c2nc3ccccc3n2C1c1ccco1 (stereo not given) -46.1%
COc1cc(/C=C2\SC(=S)N(Nc3ncc(C(F)(F)F)cc3Cl)C2=O)cc(OC)c1OC -16.3%
Cc1ccc(C(=O)OCc2nc(N)nc(Nc3ccccc3C)n2)cc1 -34.8%
Cc1ccc(-n2c(SCC(=O)N3c4ccccc4Sc4ccccc43)nnc2-c2ccncc2)cc1 -47.4%
